Measured values: ChEMBL document CHEMBL3734675, “Synthesis, antimycobacterial and antibacterial activity of fluoroquinolone derivatives containing an 3-alkoxyimino-4-(cyclopropylanimo)methylpyrrolidine moiety” (2015)
≈ marks a conversion by molar mass, not a printed value.

Legend:
Type in all cases: functional
Enterococcus faecalis [1] = test: Antibacterial activity against Enterococcus faecalis 14-1 after 18 to 24 hrs by two-fold serial dilution method
Method in brief: (§1)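 Twofold serial dilution in agar media against Gram-positive and Gram-negative strains. Plates incubated at 35 °C for 18–24 h. MIC read as the lowest compound concentration giving complete inhibition of bacterial growth.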

Streptococcus pneumoniae = test: Antibacterial activity against methicillin-resistant Streptococcus pneumoniae ATCC 19615 after 18 to 24 hrs by two-fold serial dilution method
Method in brief: (§2)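 Agar media, standard twofold serial dilution. MIC is the lowest concentration giving complete inhibition of bacterial growth after incubation at 35 °C for 18–24 h. Ciprofloxacin and levofloxacin were run as comparators.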

Escherichia coli [2] = test: Antibacterial activity against extended-spectrum beta-lactamase producing Escherichia coli 14-1 after 18 to 24 hrs by two-fold serial dilution method; method in brief: as §1
Escherichia coli [3] = test: Antibacterial activity against Escherichia coli ATCC 25922 after 18 to 24 hrs by two-fold serial dilution method; method in brief: as §1
Pseudomonas aeruginosa [4] = test: Antibacterial activity against Pseudomonas aeruginosa 14-9 after 18 to 24 hrs by two-fold serial dilution method; method in brief: as §1
[5] = system: Staphylococcus epidermidis; test: Antibacterial activity against methicillin-resistant Staphylococcus epidermidis 14-22 after 18 to 24 hrs by two-fold serial dilution method; method in brief: as §2
Klebsiella pneumoniae [6] = test: Antibacterial activity against Klebsiella pneumoniae 14-3 after 18 to 24 hrs by two-fold serial dilution method; method in brief: as §1
Escherichia coli [7] = test: Antibacterial activity against Escherichia coli 14-1 after 18 to 24 hrs by two-fold serial dilution method; method in brief: as §1
[8] = system: Staphylococcus epidermidis; test: Antibacterial activity against methicillin-resistant Staphylococcus epidermidis 14-21 after 18 to 24 hrs by two-fold serial dilution method; method in brief: as §2
Staphylococcus aureus [9] = test: Antibacterial activity against methicillin-resistant Staphylococcus aureus 14-5 after 18 to 24 hrs by two-fold serial dilution method; method in brief: as §2
Klebsiella pneumoniae [10] = test: Antibacterial activity against Klebsiella pneumoniae 14-4 after 18 to 24 hrs by two-fold serial dilution method; method in brief: as §1
Staphylococcus aureus [11] = test: Antibacterial activity against Staphylococcus aureus CMCC 26003 after 18 to 24 hrs by two-fold serial dilution method; method in brief: as §1
Klebsiella pneumoniae [12] = test: Antibacterial activity against extended-spectrum beta-lactamase producing Klebsiella pneumoniae 14-17 after 18 to 24 hrs by two-fold serial dilution method; method in brief: as §1
[13] = system: Staphylococcus epidermidis; test: Antibacterial activity against methicillin-sensitive Staphylococcus epidermidis 14-2 after 18 to 24 hrs by two-fold serial dilution method; method in brief: as §1
[14] = system: Mycobacterium tuberculosis; test: Antimycobacterial activity against Mycobacterium tuberculosis H37Rv ATCC 27294 incubated for 7 days by microplate Alamar Blue assay; details: H37Rv ATCC 27294, 168 h
Method in brief: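 Fluorescence read-out. MIC is the lowest concentration that reduces fluorescence by at least 90% relative to the mean of replicate bacterium-only controls. Isoniazid and rifampicin were included as reference drugs.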

Enterococcus faecium [15] = test: Antibacterial activity against Enterococcus faecium 14-6 after 18 to 24 hrs by two-fold serial dilution method; method in brief: as §1
Klebsiella pneumoniae [16] = test: Antibacterial activity against Klebsiella pneumoniae 14-1 after 18 to 24 hrs by two-fold serial dilution method; method in brief: as §1
Klebsiella pneumoniae [17] = test: Antibacterial activity against Klebsiella pneumoniae 14-2 after 18 to 24 hrs by two-fold serial dilution method; method in brief: as §1
Enterococcus faecium [18] = test: Antibacterial activity against Enterococcus faecium 14-5 after 18 to 24 hrs by two-fold serial dilution method; method in brief: as §1
Staphylococcus aureus [19] = test: Antibacterial activity against methicillin-sensitive Staphylococcus aureus 14-3 after 18 to 24 hrs by two-fold serial dilution method; method in brief: as §1
Escherichia coli [20] = test: Antibacterial activity against extended-spectrum beta-lactamase producing Escherichia coli 14-2 after 18 to 24 hrs by two-fold serial dilution method; method in brief: as §1
Escherichia coli [21] = test: Antibacterial activity against Escherichia coli 14-2 after 18 to 24 hrs by two-fold serial dilution method; method in brief: as §1
Pseudomonas aeruginosa [22] = test: Antibacterial activity against Pseudomonas aeruginosa 14-14 after 18 to 24 hrs by two-fold serial dilution method; method in brief: as §1
Pseudomonas aeruginosa [23] = test: Antibacterial activity against Pseudomonas aeruginosa ATCC 27853 after 18 to 24 hrs by two-fold serial dilution method; method in brief: as §1
Klebsiella pneumoniae [24] = test: Antibacterial activity against extended-spectrum beta-lactamase producing Klebsiella pneumoniae 14-19 after 18 to 24 hrs by two-fold serial dilution method; method in brief: as §1
Pseudomonas aeruginosa [25] = test: Antibacterial activity against Pseudomonas aeruginosa 14-15 after 18 to 24 hrs by two-fold serial dilution method; method in brief: as §1
Klebsiella pneumoniae [26] = test: Antibacterial activity against extended-spectrum beta-lactamase producing Klebsiella pneumoniae 14-18 after 18 to 24 hrs by two-fold serial dilution method; method in brief: as §1
Enterococcus faecalis [27] = test: Antibacterial activity against Enterococcus faecalis 14-2 after 18 to 24 hrs by two-fold serial dilution method; method in brief: as §1
Staphylococcus aureus [28] = test: Antibacterial activity against methicillin-sensitive Staphylococcus aureus 14-1 after 18 to 24 hrs by two-fold serial dilution method; method in brief: as §1
[29] = system: Staphylococcus epidermidis; test: Antibacterial activity against methicillin-resistant Staphylococcus epidermidis 14-37 after 18 to 24 hrs by two-fold serial dilution method; method in brief: as §2
Pseudomonas aeruginosa [30] = test: Antibacterial activity against Pseudomonas aeruginosa 14-16 after 18 to 24 hrs by two-fold serial dilution method; method in brief: as §1
Enterococcus faecium [31] = test: Antibacterial activity against Enterococcus faecium 14-2 after 18 to 24 hrs by two-fold serial dilution method; method in brief: as §1
Staphylococcus aureus [32] = test: Antibacterial activity against methicillin-resistant Staphylococcus aureus 14-4 after 18 to 24 hrs by two-fold serial dilution method; method in brief: as §2
Staphylococcus aureus [33] = test: Antibacterial activity against methicillin-sensitive Staphylococcus aureus 14-4 after 18 to 24 hrs by two-fold serial dilution method; method in brief: as §1
[34] = system: Staphylococcus epidermidis; test: Antibacterial activity against methicillin-resistant Staphylococcus epidermidis 14-39 after 18 to 24 hrs by two-fold serial dilution method; method in brief: as §2

Row | SMILES | MIC (Enterococcus faecalis [1]) [µg/mL] | MIC (Streptococcus pneumoniae) [µg/mL] | MIC (Escherichia coli [2]) [µg/mL] | MIC (Escherichia coli [3]) [µg/mL] | MIC (Pseudomonas aeruginosa [4]) [µg/mL] | MIC [5] [µg/mL] | MIC (Klebsiella pneumoniae [6]) [µg/mL] | MIC (Escherichia coli [7]) [µg/mL] | MIC [8] [µg/mL] | MIC (Staphylococcus aureus [9]) [µg/mL] | MIC (Klebsiella pneumoniae [10]) [µg/mL] | MIC (Staphylococcus aureus [11]) [µg/mL] | MIC (Klebsiella pneumoniae [12]) [µg/mL] | MIC [13] [µg/mL] | MIC90 [14] [µg/mL] | MIC (Enterococcus faecium [15]) [µg/mL] | MIC (Klebsiella pneumoniae [16]) [µg/mL] | MIC (Klebsiella pneumoniae [17]) [µg/mL] | MIC (Enterococcus faecium [18]) [µg/mL] | MIC (Staphylococcus aureus [19]) [µg/mL] | further results
1 | CCO/N=C1/CN(c2c(F)cc3c(=O)c(C(=O)O)cn4c3c2OC[C@@H]4C)CC1(C)CNC1CC1 (stereo not given in full) | 32 (≈ 67.7 µM) | 0.25 (≈ 0.529 µM) | 8 (≈ 16.9 µM) | 2 (≈ 4.23 µM) | 64 (≈ 135 µM) | 8 (≈ 16.9 µM) | > 128 | > 128 | 8 (≈ 16.9 µM) | 16 (≈ 33.9 µM) | > 128 | < 0.008 | 32 (≈ 67.7 µM) | 32 (≈ 67.7 µM) | 2.76 (≈ 5.84 µM) | 16 (≈ 33.9 µM) | 64 (≈ 135 µM) | 64 (≈ 135 µM) | 4 (≈ 8.47 µM) | 0.03 (≈ 0.0635 µM) | MIC (Escherichia coli [20]): > 128 µg/mL; MIC (Escherichia coli [21]): > 128 µg/mL; MIC (Pseudomonas aeruginosa [22]): 128 µg/mL (≈ 271 µM); MIC (Pseudomonas aeruginosa [23]): 64 µg/mL (≈ 135 µM); MIC (Klebsiella pneumoniae [24]): 32 µg/mL (≈ 67.7 µM); MIC (Pseudomonas aeruginosa [25]): 64 µg/mL (≈ 135 µM); MIC (Klebsiella pneumoniae [26]): 32 µg/mL (≈ 67.7 µM); MIC (Enterococcus faecalis [27]): 1 µg/mL (≈ 2.12 µM); MIC (Staphylococcus aureus [28]): 4 µg/mL (≈ 8.47 µM); MIC [29]: 4 µg/mL (≈ 8.47 µM); MIC (Pseudomonas aeruginosa [30]): 64 µg/mL (≈ 135 µM); MIC (Enterococcus faecium [31]): 16 µg/mL (≈ 33.9 µM); MIC (Staphylococcus aureus [32]): 64 µg/mL (≈ 135 µM); MIC (Staphylococcus aureus [33]): 0.06 µg/mL (≈ 0.127 µM); MIC [34]: 8 µg/mL (≈ 16.9 µM)
2 | CO/N=C1/CN(c2nc3c(cc2F)c(=O)c(C(=O)O)cn3-c2nc(N)c(F)cc2F)CC1(C)CNC1CC1 (stereo not given) | 128 (≈ 241 µM) | 4 (≈ 7.53 µM) | 128 (≈ 241 µM) | 16 (≈ 30.1 µM) | 128 (≈ 241 µM) | 32 (≈ 60.2 µM) | > 128 | > 128 | 128 (≈ 241 µM) | 32 (≈ 60.2 µM) | > 128 | 0.25 (≈ 0.47 µM) | > 128 | 128 (≈ 241 µM) | 15.6 (≈ 29.4 µM) | 64 (≈ 120 µM) | > 128 | > 128 | 128 (≈ 241 µM) | 16 (≈ 30.1 µM) | MIC (Escherichia coli [20]): > 128 µg/mL; MIC (Escherichia coli [21]): 128 µg/mL (≈ 241 µM); MIC (Pseudomonas aeruginosa [22]): > 128 µg/mL; MIC (Pseudomonas aeruginosa [23]): 128 µg/mL (≈ 241 µM); MIC (Klebsiella pneumoniae [24]): > 128 µg/mL; MIC (Pseudomonas aeruginosa [25]): 128 µg/mL (≈ 241 µM); MIC (Klebsiella pneumoniae [26]): > 128 µg/mL; MIC (Enterococcus faecalis [27]): 8 µg/mL (≈ 15.1 µM); MIC (Staphylococcus aureus [28]): 16 µg/mL (≈ 30.1 µM); MIC [29]: 64 µg/mL (≈ 120 µM); MIC (Pseudomonas aeruginosa [30]): > 128 µg/mL; MIC (Enterococcus faecium [31]): 64 µg/mL (≈ 120 µM); MIC (Staphylococcus aureus [32]): 32 µg/mL (≈ 60.2 µM); MIC (Staphylococcus aureus [33]): 8 µg/mL (≈ 15.1 µM); MIC [34]: 128 µg/mL (≈ 241 µM)
